Assay [1] deals with T1, Adenosine receptor A1 (Bos taurus, UniProt P28190).
T1 sequence (P28190 whole entry): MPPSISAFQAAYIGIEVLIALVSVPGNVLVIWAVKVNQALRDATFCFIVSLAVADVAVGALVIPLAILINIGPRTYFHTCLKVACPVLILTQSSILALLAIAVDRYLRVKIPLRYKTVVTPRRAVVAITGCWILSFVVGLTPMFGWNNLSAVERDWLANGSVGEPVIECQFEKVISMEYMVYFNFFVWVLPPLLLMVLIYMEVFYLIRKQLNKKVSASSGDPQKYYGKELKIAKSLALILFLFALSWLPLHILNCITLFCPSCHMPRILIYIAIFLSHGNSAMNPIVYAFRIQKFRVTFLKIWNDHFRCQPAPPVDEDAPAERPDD
In words: Inhibition of [3H]CHA binding to adenosine A1 receptor of bovine brain cortical membrane. The procedure, abridged:
(§1)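 A1 affinity was taken from displacement of specific [3H]N6-cyclohexyladenosine ([3H]CHA, agonist radioligand) binding in bovine or human cortical membranes. Values are given as Ki in nM ± error.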

The target of assay [2] is Adenosine receptor A2a (Bos taurus). Nature of the assay: Inhibition of [3H]CGS-21680 binding to adenosine A2a receptor of bovine striatal membrane.
Assay [3] has as its target T2, Adenosine receptor A1 (Homo sapiens, UniProt P30542).
T2 sequence (P30542 whole entry): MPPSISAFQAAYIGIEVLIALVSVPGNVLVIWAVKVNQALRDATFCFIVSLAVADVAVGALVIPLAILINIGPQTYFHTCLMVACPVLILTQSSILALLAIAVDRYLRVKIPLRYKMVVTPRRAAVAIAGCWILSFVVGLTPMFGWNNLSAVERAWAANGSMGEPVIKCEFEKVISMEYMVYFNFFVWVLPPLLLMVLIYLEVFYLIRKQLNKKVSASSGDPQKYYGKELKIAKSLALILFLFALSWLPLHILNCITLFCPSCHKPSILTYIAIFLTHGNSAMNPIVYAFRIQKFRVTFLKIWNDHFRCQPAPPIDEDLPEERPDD
In words: Inhibition of [3H]CHA binding to adenosine A1 receptor of human brain cortical membrane. The procedure, abridged:
as §1

The next assay deals with Adenosine receptor A2a (Homo sapiens, UniProt P29274). In words: Inhibition of [3H]CGS-21680 binding to adenosine A2a receptor of human striatal membrane. The procedure, abridged:
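Competition binding to striatal membranes from bovine or human brain, measuring displacement of the specific binding of the tritiated agonist [3H]CGS21680 (2-[[p-(2-carboxyethyl)phenyl]ethyl]amino-5'-N-ethylcarboxamidoadenosine). Affinity reported as Ki (nM) ± error.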

Chain of Adenosine receptor A2a (P29274 whole entry): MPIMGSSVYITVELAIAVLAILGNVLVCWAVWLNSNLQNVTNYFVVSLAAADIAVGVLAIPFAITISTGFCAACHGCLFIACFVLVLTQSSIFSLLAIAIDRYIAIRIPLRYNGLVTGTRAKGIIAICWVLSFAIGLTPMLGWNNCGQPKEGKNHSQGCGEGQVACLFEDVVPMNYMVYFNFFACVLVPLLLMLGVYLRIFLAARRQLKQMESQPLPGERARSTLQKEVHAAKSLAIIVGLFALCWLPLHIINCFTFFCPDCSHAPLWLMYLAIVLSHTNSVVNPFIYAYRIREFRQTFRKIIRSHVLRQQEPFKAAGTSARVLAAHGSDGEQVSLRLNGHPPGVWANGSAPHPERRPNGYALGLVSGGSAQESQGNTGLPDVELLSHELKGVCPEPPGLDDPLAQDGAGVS

On to `O=C(NCc1ccccc1)c1cnc2nc(NCc3ccccc3)ccc2c1O`, for which the results for the Ki (at Adenosine receptor A1 [1]; in assay [2]) were 0.677 µM and more than 10 µM, respectively.
As for `Cc1ccc2c(O)c(C(=O)NCc3ccc(N)cc3)cnc2n1`, the Ki at Adenosine receptor A1 [1] was 2.86 µM; in assay [2], 0.146 µM.
Taken in the same sequence, the figures for `O=C(NCc1ccccc1)c1cnc2ncccc2c1O` were 2.75 µM and 1.17 µM.
Turning to `Cc1ccc2c(O)c(C(=O)OCc3ccccc3)cnc2n1`, the Ki (at Adenosine receptor A1 [1]; in assay [2]) was more than 10 µM in each case.
For `Cc1ccc2c(O)c(C(=O)NCc3ccccc3)cnc2n1`, the results for the Ki at Adenosine receptor A1 [3] and on Adenosine receptor A1 [1] were 0.63 µM and 0.28 µM, respectively.
For the molecule `Cc1ccc2c(N=[N+]=[N-])c(Cc3ccccc3)cnc2n1`, the Ki on Adenosine receptor A2a is 5.36 µM; on Adenosine receptor A1 [3], more than 10 µM; at Adenosine receptor A1 [1] it was 3.34 µM; in assay [2], 3.36 µM.
Consider `CN(C)c1ccc2c(O)c(C(=O)NCc3ccccc3)cnc2n1`, for which the Ki worked out at 0.122 µM on Adenosine receptor A1 [1] and 0.057 µM in assay [2].
Regarding `CC(=O)N(C(C)=O)c1ccc(CNC(=O)c2cnc3nc(C)ccc3c2O)cc1`, at Adenosine receptor A1 [1], the Ki is more than 10 µM.
Regarding `O=C(NCc1ccccc1)c1cnc2nc(Cl)ccc2c1O`, the values for the Ki (at Adenosine receptor A1 [1]; in assay [2]) were 0.586 µM and 0.067 µM, respectively.
Taken in the same sequence, the figures for `Cc1ccc2c(O)c(C(=O)NCc3ccc([N+](=O)[O-])cc3)cnc2n1` were 1.63 µM and 0.099 µM.
Turning to `Cc1ccc2c(O)c(C(=O)NC3CCC(C)CC3)cnc2n1` (configuration not stated), the Ki was 0.36 µM at Adenosine receptor A2a, 5.6 µM at Adenosine receptor A1 [3], 6 µM on Adenosine receptor A1 [1] and 0.39 µM in assay [2].
As to `Cc1ccc2c(O)c(C(=O)NN3CCN(C)CC3)cnc2n1`, the Ki at Adenosine receptor A1 [3] and on Adenosine receptor A1 [1] was more than 10 µM in each case.
Regarding `Cc1ccc2c(O)c(C(=O)NCCC(C)C)cnc2n1`, the inhibition constant (Ki) at Adenosine receptor A2a was 0.64 µM; at Adenosine receptor A1 [3] it was more than 10 µM; at Adenosine receptor A1 [1], more than 10 µM; in assay [2] it was 1.43 µM.
With `O=C(NCc1ccccc1)c1cnc2nc(NCCc3ccccc3)ccc2c1O`, the affinity at Adenosine receptor A1 [1], expressed as Ki, was 0.977 µM.
`Cc1ccc(CNC(=O)c2cnc3nc(C)ccc3c2O)cc1` had a Ki on Adenosine receptor A1 [3] of 1.58 µM.
For the molecule `O=C(NCc1ccccc1)c1cnc2nc(N(CCO)CCO)ccc2c1O`, the inhibition constant (Ki) (on Adenosine receptor A1 [1]; in assay [2]) was more than 10 µM in each case.
For the molecule `Cc1ccc2c(NN)c(Cc3ccccc3)cnc2n1`, the inhibition constant Ki on Adenosine receptor A2a is more than 10 µM; at Adenosine receptor A1 [3], more than 10 µM; on Adenosine receptor A1 [1] it was 0.22 µM; in assay [2], 0.72 µM.
For `Cc1ccc2c(O)c(Cc3ccccc3Cl)cnc2n1`, the inhibitory constant (Ki) came out at 4.16 µM at Adenosine receptor A1 [3] and 8.73 µM at Adenosine receptor A1 [1].
Taken in the same sequence, the figures for `Cc1ccc2c(NC3CCCCC3)c(Cc3ccccc3)cnc2n1` were more than 10 µM and more than 10 µM.
For `Cc1ccc2c(O)c(C(=O)NCc3ccc(Cl)cc3)cnc2n1` the same measures were 1.63 µM and 1.74 µM.
For `Cc1ccc2c(O)c(C(=O)NCc3ccco3)cnc2n1` the same measures were 0.3 µM and 1.35 µM.
For the molecule `Nc1ccc2c(O)c(C(=O)NCc3ccc(Cl)cc3)cnc2n1`, the Ki stood at 0.5 µM on Adenosine receptor A2a, 6.24 µM at Adenosine receptor A1 [3], 4.49 µM at Adenosine receptor A1 [1] and 0.54 µM in assay [2].
As to `Nc1ccc2c(O)c(C(=O)NCc3ccccc3)cnc2n1`, the inhibitory constant (Ki) at Adenosine receptor A1 [3] stood at 0.63 µM; on Adenosine receptor A1 [1] it was 0.97 µM.
`O=C(NCc1ccccc1)c1cnc2[nH]c(=O)ccc2c1O`: the Ki on Adenosine receptor A1 [1] was more than 10 µM.
Take `Cc1ccc2c(O)c(C(=O)NCc3ccc(F)cc3)cnc2n1`: the Ki on Adenosine receptor A1 [3] came out at 1.65 µM; on Adenosine receptor A1 [1], 1.77 µM.
Take `CC(=O)Nc1ccc2c(O)c(C(=O)NCc3ccccc3)cnc2n1`: the Ki is more than 10 µM at Adenosine receptor A1 [1] and 6.78 µM in assay [2].
For the molecule `COc1ccc(CNC(=O)c2cnc3nc(C)ccc3c2O)cc1`, the Ki was 2.41 µM at Adenosine receptor A2a, 4.37 µM at Adenosine receptor A1 [3], more than 10 µM on Adenosine receptor A1 [1] and 0.74 µM in assay [2].
For the molecule `Cc1ccc2c(O)c(Cc3ccccc3)cnc2n1`, the Ki at Adenosine receptor A2a was 3.33 µM; on Adenosine receptor A1 [3], 4.18 µM; on Adenosine receptor A1 [1] it was more than 10 µM; in assay [2] it was more than 10 µM.
On to `Cc1ccc2c(O)c(CC(=O)NC3CCCCC3)cnc2n1`, for which the Ki on Adenosine receptor A1 [3] and at Adenosine receptor A1 [1] was more than 10 µM in each case.
`Cc1ccc2c(O)c(CC(=O)NCc3ccccc3)cnc2n1`: the Ki on Adenosine receptor A2a was 0.87 µM; on Adenosine receptor A1 [3] it was more than 10 µM; on Adenosine receptor A1 [1], more than 10 µM; in assay [2] it was more than 10 µM.
With `Cc1ccc2c(O)c(C(=O)NCc3ccc(NC(=O)c4ccccc4)cc3)cnc2n1`, the Ki at Adenosine receptor A1 [1] turned out to be 7.59 µM; in assay [2], 0.588 µM.
Consider `O=C(NCc1ccccc1)c1cnc2nc(Br)ccc2c1O`, for which the affinity at Adenosine receptor A1 [1] corresponds to a Ki of 5.32 µM. In other words, the single-digit micromolar range.
For `Cc1ccc2c(O)c(C(=O)NCCc3ccccc3)cnc2n1`, the Ki at Adenosine receptor A2a was 0.15 µM; on Adenosine receptor A1 [3] it was 0.73 µM; at Adenosine receptor A1 [1], 0.68 µM; in assay [2] it was 0.14 µM.
On to `O=C(NCc1ccccc1)c1cnc2nc(NC3CCCCC3)ccc2c1O`, for which the Ki on Adenosine receptor A1 [1] is more than 10 µM.
The same measure, in the same setting: with `CCOC(=O)c1cnc2nc(C)ccc2c1O` the figure was more than 10 µM.
With `Cc1ccc2c(O)c(C(=O)NC3CCCCC3)cnc2n1`, the Ki on Adenosine receptor A1 [3] and at Adenosine receptor A1 [1] was more than 10 µM throughout.
On to `Cc1ccc2c(Cl)c(Cc3ccccc3)cnc2n1`, for which the inhibitory constant (Ki) at Adenosine receptor A1 [3] and at Adenosine receptor A1 [1] was more than 10 µM in each case.
On to `Cc1ccc2c(O)c(C(=O)NN3CCOCC3)cnc2n1`, for which the Ki was more than 10 µM at Adenosine receptor A2a, more than 10 µM on Adenosine receptor A1 [3], more than 10 µM on Adenosine receptor A1 [1] and 8.66 µM in assay [2].
Consider `Cc1ccc2c(O)c(C(=O)NC(C)c3ccccc3)cnc2n1` (configuration not stated), for which the values for the Ki at Adenosine receptor A1 [3] and at Adenosine receptor A1 [1] were 0.717 µM and 0.418 µM, respectively.
For `Cc1ccc2c(S)c(Cc3ccccc3)cnc2n1`, at Adenosine receptor A1 [1], the Ki came to 6.33 µM.

These data come from ChEMBL document CHEMBL1143448, “1,8-Naphthyridin-4-one derivatives as new ligands of A2A adenosine receptors” (Bioorg Med Chem Lett, 2005).
